# Screening data (PubChem BioAssay)
# The list is not random: actives were taken first. Their share in the collection is about 2.4%.
# dFosB act: enhances mouse delta FosB homodimer DNA binding | purified delta FosB, TAMRA-CDK5 oligo fluorescence polarization; percent of positive-control signal above neutral wells | activation, % at 25 µM | P13346 | AID 493131 | 340,000 compounds, 0.99% hits;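 active means mean activation above about 17%, with every replicate also reaching it, limit read from the data, passing the limit was not always enough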
# Target sequence (P13346 whole entry, looked up): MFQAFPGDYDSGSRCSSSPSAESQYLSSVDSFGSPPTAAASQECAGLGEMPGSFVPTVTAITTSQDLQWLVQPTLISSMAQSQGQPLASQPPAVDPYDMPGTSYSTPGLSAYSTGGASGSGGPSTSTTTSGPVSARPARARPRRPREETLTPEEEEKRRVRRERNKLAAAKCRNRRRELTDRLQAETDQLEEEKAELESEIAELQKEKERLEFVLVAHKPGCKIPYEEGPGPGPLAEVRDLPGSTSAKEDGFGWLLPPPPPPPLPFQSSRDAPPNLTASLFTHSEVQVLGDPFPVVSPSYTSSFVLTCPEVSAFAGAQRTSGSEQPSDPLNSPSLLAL
# Cneo AK release: causes C. neoformans cell lysis; adenylate kinase release luminescence, 4 h; normalised: neutral wells 0, clomiphene wells 100; AID 651654; 360,000 compounds, 0.2% hits; lysis activity, % at 15 µM;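 active means mean lysis activity across replicates of at least 80%, whatever share of replicates individually reach that level; inactive means mean lysis activity below 80%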
#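 Signal: Adenylate kinase release luminescence | Assay system: Log-phase Cryptococcus neoformans yeast cells | Input: Cells at 5 × 10^6 per mL | Buffer or medium: Fresh YPD growth medium | Compound: Single dose | Schedule: Static 4 h at 37 °C with compound, 1 h detection | Controls: Clomiphene | Read-out: Luminescence rise reflecting yeast cell lysis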
# GSIS activator: GLuc luminescence reporter in INS-1E cells, primary screen for activators of glucose-dependent secretion of insulin. activation, % at 16.6 µM. INS-1E GLuc reporter insulin secretion, 2-3 h. 370,000 compounds, 0.61% hits;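 active means lowest replicate activation of at least 40%, so every replicate reaches that level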;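 further: 0% = median of neutral control wells and 100% = median of IBMX positive control wells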
# miR-122 sensor: inhibitors of miR-122 in Huh7 cells; Huh7 miR-122 Renilla luciferase sensor, 48 h; neutral wells = 0, positive control = 100; activation (reporter increase), % at 12.5 µM; 340,000 compounds, 0.3% hits;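 active means mean replicate activation score at least 90 and every replicate individually at or above 90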;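 further: higher luciferase means less miR-122 activity so hits act as miR-122 inhibitors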
# HIV Env fusion: inhibitors of HIV Env-mediated cell fusion; HeLa-JRFL Env/CEM21 cell fusion, luciferase; inhibition, % at 12.3 µM; 360,000 compounds, 1.1% hits;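 active means mean replicate inhibition score of at least 50 and every replicate individually at or above 50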;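 further: 0% = plate neutral controls and 100% = maraviroc near 300 nM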
# Rtt109 Vps75: inhibitors of Candida albicans Rtt109/Vps75 histone acetyltransferase; 330,000 compounds, 0.16% hits; purified Rtt109/Vps75, ThioGlo CoA-SH fluorescence, 4 h; inhibition, % at 34.9 µM; Q5AAJ8;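 active means inhibition of at least 50% in every replicate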
# * = called active by the depositor; ? = inconclusive; · = no result given; [ ] = remark or other dose.
SMILES,dFosB act,Cneo AK release,GSIS activator,miR-122 sensor,HIV Env fusion,Rtt109 Vps75
C=CCn1c(SCC(=O)Nc2nc(C)cs2)nnc1C(NC(=O)c1ccccc1)C(C)C (configuration not stated),-4,0,·,5,112*,13
Cc1noc(C)c1NC(=O)NCC[C@@H]1CC[C@H](NC(=O)Nc2cccc(Cl)c2)[C@H](CO)O1,·,-7,8,·,6[16.7 µM],·
O=C(C[C@@H]1C=C[C@@H](NC(=O)CC2CC2)[C@H](CO)O1)NCc1ccc(Cl)cc1,·,0,10,·,55*[16.7 µM],·
C[C@H](CO)N1C[C@H](C)[C@@H](CN(C)C(=O)Nc2ccc3c(c2)OCO3)Oc2cc(C3=CCCCC3)ccc2S1(=O)=O,·,-3,-12,31[16.7 µM],·,·
C[C@H](CO)N1C[C@H](C)[C@H](CN(C)S(=O)(=O)c2ccc(Cl)cc2)Oc2ccc(NC(=O)Nc3ccc(F)cc3)cc2C1=O,·,38,-23,-4[16.7 µM],5[16.7 µM],·
O=C(CSc1nc2ccccc2c(=O)n1Cc1ccccc1)NCc1ccco1,-12,0,81*,2,7,-1
Cc1c(Cl)ccc(S(=O)(=O)NCCCn2ccnc2)c1Cl,-11,-2,3,22,15,-2
Cc1c(Cl)cccc1NC(=O)CCCn1cnc([N+](=O)[O-])n1,-2,-1,4,251*,-10,-2
O=[N+]([O-])c1cc(C(F)(F)F)cc([N+](=O)[O-])c1NCCNC(=S)Nc1ccc(Cl)c(Cl)c1,6,1,0,11,57*,-1
Cn1c(=O)c2c(nc(NCCc3ccccc3)n2Cc2ccc(F)cc2)n(C)c1=O,-15,1,-13,1,25,6
C[C@H](CO)N1C[C@H](C)[C@@H](CN(C)Cc2ccccc2)Oc2ccc(NC(=O)Cc3cn(C)c4ccccc34)cc2CC1=O,·,16,-19,-4[16.7 µM],1[16.7 µM],·
O=C(C[C@H]1CC[C@H]2[C@@H](COC[C@H](O)CN2Cc2ccc(F)cc2)O1)N1CCc2ccccc2C1,·,2,-12,-8[16.7 µM],·,·
O=C(COc1ccccc1)N/N=C/c1ccc([N+](=O)[O-])o1,0,·,11,·,-12,-1
C[C@H]1CN([C@@H](C)CO)S(=O)(=O)c2ccc(-c3cccnc3)cc2O[C@H]1CN(C)C(=O)C1CCC1,·,2,6,-1[16.7 µM],4[16.7 µM],·
CCOC(=O)c1c(N)sc2c1CCCC2,-7,4,·,-1,-10,11
CC(C)Cn1c(SCC(=O)NC2CC2)nc2ccccc21,·,2,·,7,95*,·
CCn1cc(S(=O)(=O)CC(=O)Nc2ccc(C)cc2)c2ccccc21,-11,-3,·,98*,-31,9
COc1ccccc1CNC(=O)C1CCCN1S(=O)(=O)c1cccc2cccnc12 (configuration not stated),-8,2,1,-4,57*,-4
COC(=O)C1C(OC)=CC(=O)C2CCCCC21 (configuration not stated),4,·,18,-7,57*,-13
C[C@H]1COCn2nncc2CCCC(=O)N1,·,·,13,·,·,·
O=C(O)C[C@H]1C=C[C@@H](NC(=O)CCN2CCCCC2)[C@@H](CO)O1,·,·,13,·,·,·
O=C(C[C@H]1C[C@@H]2c3cc(NC(=O)NC4CCCC4)ccc3O[C@@H]2[C@H](CO)O1)NC1CCCCC1,·,-54,4,4[16.7 µM],5[16.7 µM],·
O=C(CSc1n[nH]c(-c2ccccc2Cl)n1)NC1CCCCC1,-3,-1,11,1,-1,51*
NS(=O)(=O)c1ccc(Sc2nc3ccccc3s2)c([N+](=O)[O-])c1,-1,1,·,31,73*,-4
CCNC(=O)Nc1ccc2c(c1)C(=O)N(C)[C@@H]1CC[C@H](CC(=O)N[C@@H](C)c3ccccc3)O[C@@H]1CO2,·,193*,-4,·,4[16.7 µM],·
SMILES,dFosB act,Cneo AK release,GSIS activator,miR-122 sensor,HIV Env fusion,Rtt109 Vps75
CCC(=O)N[C@@H]1C=C[C@H](CC(=O)NCC2CCCCC2)O[C@H]1CO,·,87*,9,-1[16.7 µM],-28[16.7 µM],·
CO[C@@H]1CN(C)C(=O)c2ccc(NC(=O)Nc3cccc(F)c3)cc2OC[C@@H](C)N(C(=O)Nc2cccc(F)c2)C[C@H]1C,·,50,-9,-10[16.7 µM],74*[16.7 µM],·
COC(=O)c1cccc(N/C=C(\[N+](=O)[O-])S(=O)(=O)c2ccccc2)c1,1,2,51*,·,-2,4
Nc1nc(NCCOCCO)nc(NCC2CCCO2)c1[N+](=O)[O-] (configuration not stated),-4,·,-12,·,-6,-5
CO[C@@H]1CN(C)C(=O)c2cc(NC(=O)NC(C)C)ccc2OC[C@@H](C)N(Cc2ccccn2)C[C@@H]1C,·,1,-4,·,·,·
Cc1noc(C)c1S(=O)(=O)N(C)C[C@H]1Oc2ccc(NC(=O)C3CC3)cc2CC(=O)N([C@H](C)CO)C[C@@H]1C,·,50,-2,35[16.7 µM],-60[16.7 µM],·
CN(Cc1ccccc1)c1ncnc(N)c1[N+](=O)[O-],1,·,44*,·,?,·
O=C(N/N=C/c1cc([N+](=O)[O-])ccc1O)c1cccc(NC(=O)c2cccc(Cl)c2)c1,57*,0,-2,3,15,12
C[C@@H]1CCCCO[C@@H](CN(C)C(=O)Nc2ccccc2)[C@@H](C)CN([C@@H](C)CO)C(=O)c2cc(NC(=O)CCC(F)(F)F)ccc2O1,·,·,-10,·,-26[16.7 µM],·
C[C@H](NC(=O)C[C@@H]1C[C@@H]2c3cc(NC(=O)C4CCOCC4)ccc3O[C@@H]2[C@H](CO)O1)c1ccccc1,·,50,16,-4[16.7 µM],5[16.7 µM],·
O=C(c1ccc(F)cc1)N1C[C@H]2[C@@H](c3ccccc31)[C@@H](CO)N2Cc1ccc2c(c1)OCO2,·,-1,-3,17[16.7 µM],·,·
CC[N+]1(C)CCC(=C2c3ccccc3CC(=O)c3sccc32)CC1 (configuration not stated),-5,-2,·,3,-16,-7
COc1ccc(CCNC(=O)C2CCN(Cc3nc(-c4ccccc4C)oc3C)CC2)cc1OC,-3,-1,·,-8,57*,-9
CN1/C(=C\C=C2/SC(=S)NC2=O)C(C)(C)c2ccccc21,70*,·,18,-14,32,30
CCCN1[C@@H]2c3ccc(-c4cccc(F)c4)c(=O)n3C[C@@H]2[C@@H](CO)[C@@H]1C(=O)N[C@@H](C)c1ccccc1,·,-3,-19,·,-19[16.7 µM],·
CO[C@@H]1CN(C)C(=O)c2ccc(NC(C)=O)cc2OC[C@H](C)N(Cc2ccncc2)C[C@H]1C,·,-2,-8,5[16.7 µM],·,·
O=C(N/N=C\c1ccc(CNS(=O)(=O)c2ccc(Cl)cc2)o1)C(=O)Nc1ccc(Oc2ccccc2)cc1,4,·,58*,·,·,1
C[C@@H]1CCCCO[C@H](CN(C)S(=O)(=O)c2cn(C)cn2)[C@@H](C)CN([C@H](C)CO)C(=O)c2cc(NS(=O)(=O)c3ccccc3)ccc2O1,·,-7,19,1[16.7 µM],23[16.7 µM],·
COc1ccccc1NC(=O)Nc1nnc(Cc2ccccc2F)s1,3,·,2,·,1,1
